This is a sample that favours compounds with a hit; in the whole collection about 1.4% have one here.
CDK5 inh: inhibitors of human CDK5/p35 kinase, primary screen, biochemical, single concentration | Cyclin-dependent kinase 5 (Homo sapiens) + Cyclin-dependent kinase 5 activator 1 (Homo … | inhibition, % at 10 µM | Recombinant CDK5/p35, ADP-Glo luminescence, 60 min | 0.01% of 330,000 active;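 active = highest replicate inhibition of at least 50% and at least 75% of replicates reaching 50%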;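 also: plate controls were DMSO neutral control for no effect and GW8510 at 10 µM for full effect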
INS-1E GSIS act: GLuc luminescence reporter in INS-1E cells, primary screen for activators of glucose-dependent secretion of insulin | activation, % at 16.6 µM | INS-1E GLuc reporter insulin secretion, 2-3 h | 0.61% of 370,000 active;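 active = lowest replicate activation of at least 40%, so every replicate reaches that level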;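 also: 0% = median of neutral control wells and 100% = median of IBMX positive control wells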
GSK3 alpha inh: blockers of GSK3A enzyme activity – biochemical, luminescence, cell-free homogeneous, HTS, primary screen; inhibition, % at 10 µM; GSK-3 alpha kinase, ADP-Glo luminescence, 60 min; Glycogen synthase kinase-3 alpha (Homo sapiens), P49840; 0.1% of 320,000 active;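 active = more than half of replicates show inhibition above 20%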;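 also: GST-tagged GSK-3 alpha with peptide substrate and 25 µM ATP; 0% = DMSO neutral wells and 100% = GW8510 positive control wells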
Env fusion inh: inhibitors of HIV-1 Env-driven cell-cell fusion, primary screen, HeLa-JRFL effector, CEM21 target cells, luciferase. inhibition, % at 12.3 µM. 1.1% of 360,000 active. AID 651610, 2012;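 active = mean replicate inhibition score of at least 50 and every replicate individually at or above 50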;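 also: 0% = plate neutral controls and 100% = maraviroc near 300 nM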
GSK3beta inhib: human GSK3beta kinase inhibitors, primary screen, biochemical, cell-free homogeneous, HTS. GST-GSK3beta kinase, ADP-Glo luminescence, 60 min; active compounds read low. activity score (negative = inhibition), % at 10 µM. 0.038% of 300,000 active. AID 2097, 2009;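 active = more than half of replicate wells score below -50%, meaning over 50% inhibition versus plate controls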;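 also: 0% = median DMSO wells and -100% = median GW8510 positive control wells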
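Assay system: GST-fused GSK3beta enzyme, cell-free / Medium: Tris pH 7.5 buffer with MgCl2, DTT, BSA, heparin / Also added: peptide substrate plus 25 µM ATP (final) / Compound: 10 µM single point / Timing: kinase reaction with compound 60 min at room temperature / Detection: ADP-Glo luminescence / Benchmarks: DMSO neutral wells and GW8510 at 20 µM as positive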
STK33 inh: inhibitors of purified STK33 kinase, primary screen, biochemical, ADP-Glo luminescence, homogeneous, cell-free; Serine/threonine-protein kinase 33 (Homo sapiens), Q9BYT3; MBP phosphorylation; inhibition, % at 10 µM; 0.073% of 320,000 active;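 active = inhibition at or above 25%, using the most active replicate where run in duplicate; inactive = inhibition below 25%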
Target sequence (Q9BYT3 whole entry, looked up): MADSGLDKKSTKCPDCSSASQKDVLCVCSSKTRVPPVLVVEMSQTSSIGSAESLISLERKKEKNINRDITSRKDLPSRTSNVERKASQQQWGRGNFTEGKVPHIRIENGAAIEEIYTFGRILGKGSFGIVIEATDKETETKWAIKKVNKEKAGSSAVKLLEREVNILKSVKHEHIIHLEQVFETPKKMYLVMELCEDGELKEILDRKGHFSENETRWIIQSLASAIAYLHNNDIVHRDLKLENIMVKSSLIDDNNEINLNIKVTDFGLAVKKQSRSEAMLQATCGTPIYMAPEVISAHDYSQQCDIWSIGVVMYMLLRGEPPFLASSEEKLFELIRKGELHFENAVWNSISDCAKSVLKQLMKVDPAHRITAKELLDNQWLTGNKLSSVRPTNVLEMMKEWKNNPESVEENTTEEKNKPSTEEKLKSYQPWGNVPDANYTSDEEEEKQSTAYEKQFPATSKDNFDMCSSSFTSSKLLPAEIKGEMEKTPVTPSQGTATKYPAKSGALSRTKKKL
* marks the source's active call; other numbers are inactive results; . = not tested or not shown; ! = not active in a repeat; [ ] = dose if it differs, or a comment.

SMILES | CDK5 inh | INS-1E GSIS act | GSK3 alpha inh | Env fusion inh | GSK3beta inhib | STK33 inh
Cc1cc(Cl)ccc1OCCCC(=O)Nc1cc(S(=O)(=O)N2CCOCC2)ccc1N1CCOCC1 | 0.3 | -5.2 | . | 113.7* | . | .
COc1ccc(NC(=O)Nc2ccc3c(c2)C(=O)N([C@H](C)CO)C[C@H](C)[C@H](CN(C)Cc2ccc4c(c2)OCO4)OCCCC[C@H](C)O3)cc1 | . | -23.0 | . | 68.3*[16.7 µM] | . | .
CN(C)C(=O)C[C@@H]1C[C@@H]2c3cc(NS(=O)(=O)c4ccc(F)cc4)ccc3O[C@@H]2[C@@H](CO)O1 | . | -3.6 | . | 70.3*[16.7 µM] | . | .
CNC(=O)C[C@@H]1CC[C@H]2[C@@H](COc3ccc(NC(=O)Nc4c(C)noc4C)cc3C(=O)N2C)O1 | . | -3.0 | . | 3.0[16.7 µM] | . | .
COc1cccc(OC)c1C(=O)OCC(=O)NCC(C)C | 1.5 | 42.6* | -0.4 | -24.6 | 1.4 | -0.3
Cc1nn(-c2ccccc2)c(N2CCCC2)c1/C=N/O | 1.6 | 91.2* | -0.3 | . | 3.0 | 0.3
C[C@H]1CN([C@@H](C)CO)S(=O)(=O)c2ccc(C#CCN(C)C)cc2O[C@@H]1CN(C)C(=O)C1CCC1 | . | -0.9 | . | -30.2[16.7 µM] | . | .
COc1ccc(CN2CCNC(=O)C2CC(=O)NCCCn2nnc3ccccc32)cc1C (configuration not stated) | -0.1 | 18.9 | -1.6 | 60.9* | . | 0.7
COc1ccc(Nc2nc(NCc3cccs3)nc3ccsc23)cc1OC | . | 48.0* | . | 2.6 | . | .
COc1ccc(CC(=O)Nc2ncc([N+](=O)[O-])s2)cc1OC | 9.0 | -1.2 | 75.4* | 13.6 | -44.5 | -0.7
C[C@H](CO)N1C[C@H](C)[C@H](CN(C)S(=O)(=O)c2ccccc2)Oc2ncc(/C=C/c3ccccc3)cc2C1=O | . | 4.4 | . | 73.7*[16.7 µM] | . | .
CCCC(=O)N1CCC2(CC1)CN(S(C)(=O)=O)[C@H](CO)c1c2c2ccc(OC)cc2n1C | . | 26.1 | . | . | . | .
CC(C)(C)OC(=O)N1CCc2onc(-c3ccc(Br)cc3)c2C1=O | . | -10.4 | . | 71.7* | . | .
N[C@@H]1CC[C@@H](CCn2cc(-c3ccccn3)nn2)O[C@H]1CO | . | 1.9 | . | -13.9[16.7 µM] | . | .
CC(C)(C)OC(=O)N1CCc2onc(-c3ccc([N+](=O)[O-])cc3)c2C1=O | . | 6.5 | . | 9.2 | . | .
CC(C)NC(=O)N(C)C[C@H]1Oc2ncc(C#CCc3ccccc3)cc2C(=O)N([C@@H](C)CO)C[C@@H]1C | . | -12.9 | . | 9.4[16.7 µM] | . | .
Cc1ccnc(NC(=O)Nc2ccc(Br)cc2Cl)c1 | -0.2 | 132.9* | . | -253.2 | 0.2 | -0.1
O=[N+]([O-])c1ccc(-c2cc(-c3ccc(Cl)cc3)n[nH]2)cc1 | -10.2 | 70.7* | -3.7 | . | 4.1 | -0.7
C[C@@H]1CCCCO[C@@H](CN(C)Cc2ccccc2)[C@H](C)CN([C@H](C)CO)C(=O)c2cc(NC(=O)c3ccccc3)ccc2O1 | . | -8.0 | . | 25.9[16.7 µM] | . | .
CN(C)c1ccc(O)c2c1CC1CC3[C@@H](N(C)C)C(=O)C(C(N)=O)C(=O)[C@]3(O)C(=O)C1C2=O (some centres not stated) | -7.4 | . | . | 86.8* | . | .
COc1ccc2c3c(n(C)c2c1)[C@H](CO)N(Cc1ccccc1)CC31CCN(CC2CC2)CC1 | . | 4.6 | . | . | . | .
COc1ccc2[nH]c(=O)c(CN(Cc3cccs3)Cc3nnnn3Cc3ccccc3)cc2c1 | -1.2 | . | 2.2 | 98.2* | -5.4 | -0.8
O=C(NC(=S)NC1CCSC1=O)c1ccccc1Cl (configuration not stated) | -1.1 | . | -3.0 | -7.8 | -0.5 | -1.6
C[C@@H]1CN([C@H](C)CO)C(=O)c2cc(/C=C/c3ccccc3)cnc2O[C@H]1CN(C)C(=O)c1ccc(F)cc1 | . | -27.9 | . | 12.6[16.7 µM] | . | .
Cc1ccc(CNCC2CCCO2)o1 (configuration not stated) | 0.0 | . | -1.5 | -7.3 | -1.0 | -1.0
SMILES | CDK5 inh | INS-1E GSIS act | GSK3 alpha inh | Env fusion inh | GSK3beta inhib | STK33 inh
C[C@H]1CN([C@@H](C)CO)C(=O)c2cccc(NC(=O)c3ccc(-c4nccs4)cc3)c2O[C@H]1CN(C)Cc1ccc2c(c1)OCO2 | . | -5.8 | . | . | . | .
CCN(CC)C(=O)CSC(Nc1ccc(F)cc1)=C(C#N)C#N | 0.8 | . | 1.1 | -7.0 | 0.7 | -0.6
COc1ccc(NC(=O)Nc2ccc3c(c2)C(=O)N([C@@H](C)CO)C[C@@H](C)[C@H](CN(C)S(=O)(=O)c2ccc(OC)cc2)O3)cc1 | . | -7.5 | . | 11.9[16.7 µM] | . | .
COc1ccc(S(=O)(=O)N(C)C[C@@H]2Oc3ncc(/C=C/c4ccccc4)cc3C(=O)N([C@H](C)CO)C[C@@H]2C)cc1 | . | -48.4 | . | 55.1*![16.7 µM] | . | .
CCc1ccc(CN(C)C(=O)c2cc(COc3ccc(-n4cncn4)cc3)on2)cc1 | 0.6 | -7.2 | 3.1 | 9.4 | 1.0 | -0.4
C#CCOCCOCCOCCNc1nc(N2CCN(C(=O)CCCCCCCCCCNC(=O)[C@H]([C@@H](C)CC)n3cc(CCCCN=C(N)N)nn3)CC2)nc(N2CCN(C(=O)CCCCCCCCCCNC(=O)[C@H]([C@@H](C)CC)n3cc(CCCCN=C(N)N)nn3)CC2)n1 | . | . | 7.4 | . | . | 30.8*
CNc1nc(Nc2ccccc2)nc(OCC(F)(F)F)n1 | 3.4 | 76.3* | . | -5.3 | -1.6 | -0.1
CC(=O)N(C)C[C@@H]1Oc2ccc(NC(=O)NC(C)C)cc2CC(=O)N(C)C[C@@H]1C | . | 8.2 | . | . | . | .
Cc1cc(N2CCN(c3nc4ccccc4s3)CC2)n2ncnc2n1 | 3.8 | . | -1.0 | 86.8* | 1.6 | 0.3
COc1ccc(Cn2c(SCc3cc(C)ccc3C)nc3cc(OC)c(OC)cc3c2=N)cc1 | -1.1 | . | -2.3 | 11.3 | 1.0 | -1.5
COC(=O)[C@]12C[C@H](CC(=O)NCCCN3CCCC3=O)C(=O)N(CCC3=CCCCC3)C1=C[C@H](C(C)(C)C)O[C@@H]2C | . | . | . | 44.9 | . | .
O=C(C[C@H]1C[C@@H]2c3cc(NS(=O)(=O)c4ccccc4)ccc3O[C@@H]2[C@@H](CO)O1)NC1CCCC1 | . | -8.3 | . | . | . | .
CCOc1ccccc1CN1[C@@H](c2ccc(OC)cc2)CC(C(=O)OC)(C(=O)OC)[C@H]1c1ccccc1 | . | 29.3 | . | 60.9* | . | .
CC1(C)C(=O)Nc2ccccc2N1C(=O)COC(=O)c1cccnc1 | 0.7 | 10.5 | 20.6 | 64.5* | . | 2.6
C[C@@H]1CN([C@H](C)CO)C(=O)c2cc(NC(=O)Nc3ccccc3)ccc2O[C@@H](C)CCCCO[C@H]1CN(C)S(=O)(=O)c1cccs1 | . | -25.9 | . | -7.1[16.7 µM] | . | .
CC(C)Cc1ccc(CN2CC[C@@H](NS(=O)(=O)c3ccccc3)C2)cc1 | . | . | . | -9.4[16.7 µM] | . | .
Cn1c(N=Nc2ccccc2)nc2ccccc21 | 38.4 | . | 27.1 | -156.3 | -22.3 | 34.2*
O=C1c2cccnc2-c2ncccc21 | -0.6 | . | -1.9 | . | 2.3 | -1.7

Source: PubChem BioAssay
